# According to publication PMC2917810 (Chemical biology & drug design, 2008):
# Like-named read-outs stand apart in the source and are kept apart here. Positions of bridges follow the written chain, without caps; N, C: chain ends. Residues, ends and D or L forms follow the SMILES beside them.
# What was measured:
# RGS4Δ51N = target: T1, RGS4Δ51N (Homo sapiens, UniProt P49798); experiment: Single turnover RGS-stimulated Gαo GTPase; assay type: biochemical; details: for inhibition of RGS4 activity (rate of RGS stimulated Gαo GTP hydrolysis): purified proteins, mean ± S.E.M., n ≥3, SEM; for activity on RGS4 GAP activity: single turnover GAP assay, RGS4Δ51N 75–125 nM
# T1 sequence (P49798 52-205 limits assumed): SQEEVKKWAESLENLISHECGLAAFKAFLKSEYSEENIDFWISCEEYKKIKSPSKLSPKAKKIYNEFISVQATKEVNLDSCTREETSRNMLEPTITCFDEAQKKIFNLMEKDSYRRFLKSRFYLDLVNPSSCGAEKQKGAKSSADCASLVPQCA
# Procedure, shortened: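 Single-turnover GTP hydrolysis by purified rat His6-Gαo with γ[32P]GTP, stimulated by human MBP-His6-RGS4Δ51N (75–125 nM). Soluble disulfide-cyclized peptides (≥95% pure) were tested at 50 μM, or lower where solubility limited. Rates came from time courses, reported as percent decrease in the RGS-stimulated rate; IC50 estimated from these single-concentration inhibitions. Mean ± S.E.M., n ≥3; t-test.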
# RGS4Δ51N-Alexa Fluor 532 = experiment: FACScan flow cytometry binding of bead-bound peptides; parameters: species or system human; details: peptides on beads, 25 nM RGS4Δ51N-Alexa Fluor 532
# Procedure, shortened: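 Hit peptides resynthesized and disulfide-cyclized on 20 μm TentaGel beads; about 5 × 10^3 beads per sample (at most 5 nmoles peptide) washed, then incubated with RGS4Δ51N-Alexa Fluor 532 for at least 15 min at room temperature, protected from light. FACScan gated on acetylated TentaGel control beads, no compensation; their signal subtracted as background. Duplicates; one-way ANOVA with Bonferroni post-test.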
# [1] = Solubility and aggregation of soluble peptides; assay type: physicochemical
# RGS4 [2] = details: cited from earlier work
# RGS16 = experiment: Single turnover GAP assay, RGS16; assay type: biochemical, human; details: RGS16 1.5 μM
# Procedure, shortened: (§1)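 Single-turnover GTP hydrolysis by purified rat His6-Gαo with γ[32P]GTP, with or without RGS. The RGS proteins were human MBP-His6 constructs, purified on amylose then Ni-NTA: full-length RGS16 at 1.5 μM, RGS19Δ11C at 200 nM, and the RGS7 RGS domain (nucleotides 915–1359) at 500 nM. Test peptides were soluble, cyclized, and ≥95% pure.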
# RGS7box = experiment: Single turnover GAP assay, RGS7; assay type: biochemical, human; details: RGS7box 500 nM
# Procedure, shortened: as §1
# RGS4 [3] = details: membrane based steady state GTPase assay; cited from earlier work
compound,measurement,setting,value
"4nd: free N-terminal, disulfide bridged version of hit 4 (H-KVCMGGCT-NH2; disulfide 3-7; SMILES CSCC[C@@H]1NC(=O)[C@@H](NC(=O)[C@@H](NC(=O)[C@@H](N)CCCCN)C(C)C)CSSC[C@@H](C(=O)N[C@H](C(N)=O)[C@@H](C)O)NC(=O)CNC(=O)CNC1=O)",inhibition of RGS4 activity (rate of RGS stimulated Gαo GTP hydrolysis),RGS4Δ51N; 50 μM peptide in solution,33 ± 16%
"KVc[CMGGC]T-NH2, S-S (disulfide) [compound 4]",binding to RGS4Δ51N in FACScan assay,RGS4Δ51N-Alexa Fluor 532,bound RGS4 so well
same,activity on RGS4 GAP activity,RGS4Δ51N,little effect
2al: acetylated linear version of peptide 2 (Ac-GTCFGTCW-NH2; cysteine pairing not given here),activity on RGS4 GAP activity,RGS4Δ51N,inactive
"14nd: free N-terminal, disulfide bridged version of hit 14 (H-KHCYGFCK-NH2; disulfide 3-7; SMILES NCCCC[C@H](NC(=O)[C@@H]1CSSC[C@H](NC(=O)[C@H](Cc2c[nH]cn2)NC(=O)[C@@H](N)CCCCN)C(=O)N[C@@H](Cc2ccc(O)cc2)C(=O)NCC(=O)N[C@@H](Cc2ccccc2)C(=O)N1)C(N)=O)",solubility,"[1]; could not be tested at 50 μM in GAP assay, solubility verified by HPLC",limited by solubility
"Ac-Val-Lys-[Cys-Thr-Gly-Phe-Cys]-Glu-NH2, S-S (disulfide) [peptide 20 in Roof et al]",inhibited RGS4 GAP activity,RGS4 [2]; at 100 μM,~40%
"CC(=O)NCC(=O)N[C@H](C(=O)N[C@H]1CSSC[C@@H](C(=O)N[C@@H](Cc2c[nH]c3ccccc23)C(N)=O)NC(=O)[C@H]([C@@H](C)O)NC(=O)CNC(=O)[C@H](Cc2ccccc2)NC1=O)[C@@H](C)O [2ad, Ac-Gly-Thr-c[Cys-Phe-Gly-Thr-Cys]-Trp-NH2, S-S] (Ac-GTCFGTCW-NH2; disulfide 3-7)",activity against RGS16,RGS16,inactive
same,IC50,RGS4Δ51N,~50 µM
same,inhibition of RGS4 activity (rate of RGS stimulated Gαo GTP hydrolysis),RGS4Δ51N; 25 μM peptide (limited by solubility),30 ± 12%
same,solubility,[1],limited by solubility
same,activity against RGS7,RGS7box,inactive
"KLc[CHGYC]H-NH2, S-S (disulfide) [compound 11]",aggregation,[1]; not evaluated in GAP assay for this reason,signs of aggregation
2nl: free N-terminal linear version of peptide 2 (H-GTCFGTCW-NH2; cysteine pairing not given here),activity on RGS4 GAP activity,RGS4Δ51N,inactive
"C[C@@H](O)[C@@H]1NC(=O)CNC(=O)[C@H](Cc2ccccc2)NC(=O)[C@@H](NC(=O)[C@@H](NC(=O)CN)[C@@H](C)O)CSSC[C@@H](C(=O)N[C@@H](Cc2c[nH]c3ccccc23)C(N)=O)NC1=O [2nd, Gly-Thr-c[Cys-Phe-Gly-Thr-Cys]-Trp-NH2, S-S] (H-GTCFGTCW-NH2; disulfide 3-7)",activity against RGS16,RGS16,inactive
same,IC50,RGS4Δ51N,~50 µM
same,inhibition of RGS4 activity (rate of RGS stimulated Gαo GTP hydrolysis),RGS4Δ51N; 50 μM peptide in solution,48 ± 7%
same,activity against RGS7,RGS7box,inactive
"Ac-Val-Lys-c[Cys-Thr-Gly-Ile-Cys]-Glu-NH2, S-S (disulfide) [YJ34, reference compound]",IC50,RGS4 [3],26 µM
same,solubility,[1],limited by solubility
"1nd: free N-terminal, disulfide bridged version of hit 1 (H-YNCQGECE-NH2; disulfide 3-7; SMILES NC(=O)CC[C@@H]1NC(=O)[C@@H](NC(=O)[C@H](CC(N)=O)NC(=O)[C@@H](N)Cc2ccc(O)cc2)CSSC[C@@H](C(=O)N[C@@H](CCC(=O)O)C(N)=O)NC(=O)[C@H](CCC(=O)O)NC(=O)CNC1=O)",inhibition of RGS4 activity (rate of RGS stimulated Gαo GTP hydrolysis),RGS4Δ51N; 50 μM peptide in solution,33 ± 15%
"Ac-Val-Lys-c[Cys-Thr-Ser-Ile-Cys]-Glu-NH2, S-S (disulfide) [BR2]",activity as RGS4 inhibitor,RGS4 [2],inactive
